In ChEMBL document CHEMBL2034894, “The structures of three metabolites of the algal hepatotoxin okadaic acid produced by oxidation with human cytochrome P450” (Bioorg Med Chem, 2012):
Activity calls are given as the source filed them. No cut-off for these calls is given here. Numbered stars: 1 amine (or outer) side, 2 acyl side, 3 side chain; on linkers, the order of the positions; unused ones are H or OH. Bridge positions count the residues as written; N and C are the ends. Square brackets hold non-standard residues; d marks the D form. Peptide text beside a SMILES is read from it. Adda = CO[C@@H](Cc1ccccc1)[C@@H](C)/C=C(C)/C=C/[C@H](N[*:1])[C@H](C)C(=O)[*:2]; dAsp(3S-Me) = C[C@H](C(=O)[*:3])[C@@H](N[*:1])C(=O)[*:2]; d(γGlu) = O=C(O)[C@@H](CCC(=O)[*:2])N[*:1]; NMeDha = C=C(NC)C(=O)O

Legend:
[1] = Inhibition of protein phosphatase 1
[2] = Inhibition of PP2A using p-NPP as substrate pretreated for 1 hr by spectrophotometry
[3] = Reversible inhibition of PP2A using p-NPP as substrate assessed as recovery of enzyme activity at 80 uM […] followed by 4 hrs dialysis by spectrophotometry relative to control; design: scale not given: the % may be the effect or the level left
[4] = Irreversible inhibition of PP2A using p-NPP as substrate assessed as recovery of enzyme activity pretreated for 1 hr followed by 4 hrs dialysis by spectrophotometry
Procedure, shortened: (§1)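 PP2A (0.07 U) was mixed 1:1 by volume with inhibitor solutions in 5% MeOH/H2O (20–100 µM before mixing) at 37 °C; controls got 5% MeOH/H2O alone. Buffer: 50 mM Tris, 2 mM MnCl2, 1.1 mM EDTA, 1.3 mM DTT, 0.125 mg/mL BSA. Samples were dialysed against buffer for 4 h at 5–7 °C, then given p-NPP (7.8 mM final) for 2 h at 37 °C; A405 read against control.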

[5] = Reversible inhibition of PP2A using p-NPP as substrate assessed as recovery of enzyme activity at 100 uM pretreated for […] followed by 4 hrs dialysis by spectrophotometry relative to control; design: scale not given: the % may be the effect or the level left; procedure, shortened: as §1

| SMILES | inhibition [1] | inhibition [2] | Activity [3] | IC50 [2] | inhibition [4] | Activity [5] |
| --- | --- | --- | --- | --- | --- | --- |
| C=C1[C@@H](O)[C@@H]2O[C@]3(CC[C@H](/C=C/[C@@H](C)[C@@H]4CC(C)=C[C@@]5(O[C@H](C[C@@](C)(O)C(=O)O)CC[C@H]5O)O4)O3)CC[C@H]2O[C@@H]1[C@@H](O)C[C@H](C)[C@H]1O[C@@]2(CCCCO2)CC[C@H]1C | Active | Active | – | – | – | – |
| C=C1[C@@H](O)[C@@H]2O[C@]3(CC[C@H](/C=C/[C@@H](C)[C@@H]4CC(C=O)=C[C@@]5(O[C@H](C[C@@](C)(O)C(=O)O)CC[C@H]5O)O4)O3)CC[C@H]2O[C@@H]1[C@@H](O)C[C@H](C)[C@H]1O[C@@]2(CCCCO2)CC[C@H]1C | Active | – | 117% | 3.98 nM | – | – |
| C=C1C(=O)N[C@H](C)C(=O)N[C@@H](CC(C)C)C(=O)N[C@@H](C(=O)O)[C@H](C)C(=O)N[C@@H](CCCNC(=N)N)C(=O)N[C@@H](/C=C/C(C)=C/[C@H](C)[C@H](Cc2ccccc2)OC)[C@H](C)C(=O)N[C@@H](C(=O)O)CCC(=O)N1C (R[Adda][d(γGlu)][NMeDha][dA]L[dAsp(3S-Me)]-OH; lactam N-7) | – | – | – | – | Active | – |
| C=C1[C@@H](O)[C@@H]2O[C@]3(CC[C@H](/C=C/[C@@H](C)[C@@H]4CC(C)=C[C@@]5(O[C@H](C[C@@](C)(O)C(=O)O)CC[C@H]5O)O4)O3)CC[C@H]2O[C@@H]1[C@@H](O)C[C@H](C)[C@H]1O[C@]2(CC[C@H]1C)CC(O)CCO2 (stereo partly specified) | Active | – | – | 0.94 nM | – | – |
| C=C1[C@@H](O)[C@@H]2O[C@]3(CC[C@H](/C=C/[C@@H](C)[C@@H]4CC(CO)=C[C@@]5(O[C@H](C[C@@](C)(O)C(=O)O)CC[C@H]5O)O4)O3)CC[C@H]2O[C@@H]1[C@@H](O)C[C@H](C)[C@H]1O[C@@]2(CCCCO2)CC[C@H]1C | Active | – | – | 1.34 nM | – | 113% |
